What all share (type): functional
Assay [1] has as its system Streptococcus agalactiae. Kind of assay: Antibacterial activity against Streptococcus agalactiae at 160 ug/ml after 24 hrs by Oxford cup assay. As to conditions: read-out: IZ. In outline:
(§1)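 Oxford cup diffusion: saline inoculum set by McFarland standard, spread on nutrient agar plates. […] Inhibition zone measured after 24 h at 37 °C; triplicate.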

Assay [2] deals with Streptococcus agalactiae. As to the kind of experiment: Antibacterial activity against Streptococcus agalactiae at 320 ug/ml after 24 hrs by Oxford cup assay. The settings on record: read-out: IZ. In outline:
as §1

In assay [3] the test system is Staphylococcus epidermidis. Kind of assay: Antibacterial activity against methicillin-resistant Staphylococcus epidermidis after 48 hrs by agar dilution method. In outline: (§2)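 Agar dilution per NCCLS using clinical isolates. Compound DMSO/water solutions are 2-fold serially diluted in water, then mixed 1:10 into hot Mueller–Hinton agar. Inocula come from blood slants, adjusted to about 10⁵−10⁶ cfu/mL in 0.90% saline, and spotted at 10 μL. Plates incubated at 36.5 °C for 48 h. MIC is the lowest concentration giving complete growth inhibition. Run in triplicate at pH 7.40.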
On the technique in general: Agar dilution tests growth on a series of plates holding different concentrations.

Assay [4] deals with Escherichia coli. As to the kind of experiment: Antibacterial activity against Escherichia coli at 160 ug/ml after 24 hrs by Oxford cup assay. As to conditions: read-out: IZ. In outline: as §1
For assay [5], the system named is Staphylococcus aureus. Kind of assay: Antibacterial activity against methicillin-resistant Staphylococcus aureus at 320 ug/ml after 24 hrs by Oxford cup assay. The settings on record: read-out: IZ. In outline: (§3)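 Oxford cup diffusion using clinical isolates. Inocula are made in 0.9% saline to a McFarland standard and spread on nutrient agar. […] Inhibition zone diameter is measured after 24 h at 37 °C. Run in triplicate.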

The test system of assay [6] is Escherichia coli. As to the kind of experiment: Antibacterial activity against Escherichia coli at 320 ug/ml after 24 hrs by Oxford cup assay. As to conditions: read-out: IZ. In outline: as §1
Assay [7] relates to Streptococcus agalactiae. As to the kind of experiment: Antibacterial activity against Streptococcus agalactiae after 48 hrs by agar dilution method. Summed up: (§4)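 Agar dilution per NCCLS on Mueller–Hinton agar; compound in DMSO/water, 2-fold serial dilutions in distilled water, 2 mL dilution mixed into 18 mL hot agar. Clinical isolates from blood slants, adjusted to about 10⁵−10⁶ cfu/mL in 0.90% saline; 10 μL spotted. Incubated 36.5 °C for 48 h; MIC = lowest concentration giving complete growth inhibition. Triplicate runs.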

Assay [8] deals with Staphylococcus epidermidis. As to the kind of experiment: Antibacterial activity against methicillin-resistant Staphylococcus epidermidis at 160 ug/ml after 24 hrs by Oxford cup assay. As to conditions: read-out: IZ. Summed up: as §3
Assay [9] relates to Staphylococcus aureus. Kind of assay: Antibacterial activity against methicillin-resistant Staphylococcus aureus after 48 hrs by agar dilution method. In outline:
as §2

Assay [10] deals with Staphylococcus aureus. As to the kind of experiment: Antibacterial activity against methicillin-resistant Staphylococcus aureus at 160 ug/ml after 24 hrs by Oxford cup assay. The settings on record: read-out: IZ. Summed up:
as §3

The test system of assay [11] is Staphylococcus epidermidis. As to the kind of experiment: Antibacterial activity against methicillin-resistant Staphylococcus epidermidis at 320 ug/ml after 24 hrs by Oxford cup assay. The settings on record: read-out: IZ. Summed up: as §3
For assay [12], the system named is Escherichia coli. As to the kind of experiment: Antibacterial activity against Escherichia coli after 48 hrs by agar dilution method. Summed up:
as §4

What is called MIC is the lowest concentration found to suppress growth. A high value points to a less susceptible organism.

In brackets after ≈: the same amount, converted by molar mass.

For the compound `C=C[C@]1(C)C[C@@H](OC(=O)CSc2nnc(NC(=O)c3ccccc3Cl)s2)[C@]2(C)[C@H](C)CC[C@]3(CCC(=O)[C@H]32)[C@@H](C)[C@@H]1O`, the zone of inhibition at 160 µg/mL in [1] was 12.7 mm; in assay [4], 0 mm; in assay [8] it was 11.9 mm; in assay [10], 12.2 mm. The zone of inhibition at 320 µg/mL was 15.5 mm in [2], 15 mm in [5], 10.3 mm in assay [6] and 12.6 mm in assay [11]. The minimum inhibitory concentration (MIC) in [3] is 8 µg/mL (≈ 12.7 µM); in assay [7] it was 2 µg/mL (≈ 3.16 µM); in assay [9] it was 2 µg/mL (≈ 3.16 µM); in assay [12], not below 64 µg/mL.
Take `C=C[C@]1(C)C[C@@H](OC(=O)CSc2nnc(NC(=O)c3cccc(Cl)c3)s2)[C@]2(C)[C@H](C)CC[C@]3(CCC(=O)[C@H]32)[C@@H](C)[C@@H]1O`: the zone of inhibition at 160 µg/mL was 12.7 mm in [1], 11.7 mm in assay [4], 12.9 mm in assay [8] and 13.4 mm in [10]. Besides, the zone of inhibition at 320 µg/mL in assay [2] was determined as 13.5 mm; in assay [5], 14.7 mm; in assay [6], 12.6 mm; in [11] it was 15 mm. For the same compound, the MIC in assay [3] stood at 2 µg/mL (≈ 3.16 µM); in assay [7], 2 µg/mL (≈ 3.16 µM); in [9] it was 2 µg/mL (≈ 3.16 µM); in [12] it was 32 µg/mL (≈ 50.6 µM).
With `C=C[C@]1(C)C[C@@H](OC(=O)CSc2nnc(NC(=O)c3ccc(Cl)cc3)s2)[C@]2(C)[C@H](C)CC[C@]3(CCC(=O)[C@H]32)[C@@H](C)[C@@H]1O`, the zone of inhibition at 160 µg/mL stood at 11.4 mm in assay [1], 0 mm in assay [4], 11.3 mm in [8] and 11.9 mm in [10]. For the same compound, the zone of inhibition at 320 µg/mL in assay [2] came out at 13.4 mm; in assay [5], 13.7 mm; in [6] it was 10 mm; in assay [11], 14.1 mm. The MIC in assay [3] was 4 µg/mL (≈ 6.33 µM); in assay [7], 4 µg/mL (≈ 6.33 µM); in [9], 4 µg/mL (≈ 6.33 µM); in assay [12] it was not below 64 µg/mL.
With `C=C[C@]1(C)C[C@@H](OC(=O)CSc2nnc(NC(=O)c3ccccc3OC)s2)[C@]2(C)[C@H](C)CC[C@]3(CCC(=O)[C@H]32)[C@@H](C)[C@@H]1O`, the zone of inhibition at 160 µg/mL amounted to 11.3 mm in assay [1], 9.96 mm in assay [4], 11.9 mm in [8] and 12.2 mm in [10]. Moreover, the zone of inhibition at 320 µg/mL came to 13.4 mm in assay [2], 14.8 mm in assay [5], 11.5 mm in [6] and 14.2 mm in assay [11]. For the same compound, the MIC turned out to be 2 µg/mL (≈ 3.19 µM) in [3], 4 µg/mL (≈ 6.37 µM) in [7], 1 µg/mL (≈ 1.59 µM) in [9] and 16 µg/mL (≈ 25.5 µM) in [12].
Take `C=C[C@]1(C)C[C@@H](OC(=O)CSc2nnc(NC(=O)c3cccc(OC)c3)s2)[C@]2(C)[C@H](C)CC[C@]3(CCC(=O)[C@H]32)[C@@H](C)[C@@H]1O`: the zone of inhibition at 160 µg/mL was determined as 11.7 mm in [1], 9.02 mm in [4], 12.3 mm in assay [8] and 11.4 mm in [10]. Besides, the zone of inhibition at 320 µg/mL was 12.8 mm in assay [2], 13.1 mm in assay [5], 10.9 mm in assay [6] and 13.8 mm in assay [11]. The MIC in assay [3] was 4 µg/mL (≈ 6.37 µM); in assay [7], 8 µg/mL (≈ 12.7 µM); in assay [9], 8 µg/mL (≈ 12.7 µM); in [12], not below 64 µg/mL.

The record behind these values is ChEMBL document CHEMBL3286209, “Synthesis and biological activities of novel pleuromutilin derivatives with a substituted thiadiazole moiety as potent drug-resistant bacteria inhibitors” (J Med Chem, 2014).
